Source: ChEMBL document CHEMBL3877285, “Design of a doxorubicin-peptidomimetic conjugate that targets HER2-positive cancer cells” (Eur J Med Chem, 2017)

Experiments:
[1] = Antiproliferative activity against human MCF10A cells after 72 hrs by CellTiter-Glo assay; type: cell-based; settings: MCF-10A
Summary of the method: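 Cells were kept at 37 °C, 5% CO2. Media: RPMI-1640 (BT-474, MCF-7), EMEM (Calu-3), McCoy's (SKBR-3), DMEM (MCF-10A), each with 10% FBS, 1% pen-strep and 1% insulin. 10,000 cells per well were dosed with serial dilutions in serum-free medium. Luminescence was read by CellTiter-Glo and IC50 taken from the dose-response curve. Each experiment was run three times (SD).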

[2] = Cell cycle arrest in human BT474 cells assessed as G0/G1 phase accumulation at 1 uM incubated for 1 hr followed by 24 hrs incubation in drug free medium by propidium iodide staining based flow cytometry; type: functional; settings: BT-474
Summary of the method: (§1)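 About 2 × 10⁵ BT-474 cells were exposed to 1 μM for 1 h, then kept 24 h in drug-free, serum-free medium. Cells were fixed in 70% ethanol (2 h, −20 °C) and stained with 100 μg/mL RNase plus 40 μg/mL propidium iodide (4 °C, 30 min). DNA content was read on 10,000 cells by FACS. Experiments were done in triplicate.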

[3] = Cell cycle arrest in human BT474 cells assessed as S phase accumulation at 1 uM incubated for 1 hr followed by 24 hrs incubation in drug free medium by propidium iodide staining based flow cytometry (reference value: 8.4 to 13.6%); type: functional; settings: BT-474
Summary of the method: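 About 2 × 10⁵ BT-474 cells exposed 1 h, then 24 h in drug-free, serum-free medium. Cells were fixed in 70% ethanol for 2 h at −20 °C, then stained with 100 μg/mL RNase plus 40 μg/mL propidium iodide for 30 min at 4 °C. DNA content was read by FACS (10,000 events). Triplicate.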

[4] = Cell cycle arrest in human BT474 cells assessed as G2/M phase accumulation at 1 uM incubated for 1 hr followed by 24 hrs incubation in drug free medium by propidium iodide staining based flow cytometry; type: functional; settings: BT-474; summary of the method: as §1
[5] = biological target: T1, Receptor tyrosine-protein kinase erbB-2 (Homo sapiens, UniProt P04626); experiment: Binding affinity to HER2 extracellular domain (unknown origin) by SPR assay
T1 sequence (P04626 whole entry, the tested form may be a part): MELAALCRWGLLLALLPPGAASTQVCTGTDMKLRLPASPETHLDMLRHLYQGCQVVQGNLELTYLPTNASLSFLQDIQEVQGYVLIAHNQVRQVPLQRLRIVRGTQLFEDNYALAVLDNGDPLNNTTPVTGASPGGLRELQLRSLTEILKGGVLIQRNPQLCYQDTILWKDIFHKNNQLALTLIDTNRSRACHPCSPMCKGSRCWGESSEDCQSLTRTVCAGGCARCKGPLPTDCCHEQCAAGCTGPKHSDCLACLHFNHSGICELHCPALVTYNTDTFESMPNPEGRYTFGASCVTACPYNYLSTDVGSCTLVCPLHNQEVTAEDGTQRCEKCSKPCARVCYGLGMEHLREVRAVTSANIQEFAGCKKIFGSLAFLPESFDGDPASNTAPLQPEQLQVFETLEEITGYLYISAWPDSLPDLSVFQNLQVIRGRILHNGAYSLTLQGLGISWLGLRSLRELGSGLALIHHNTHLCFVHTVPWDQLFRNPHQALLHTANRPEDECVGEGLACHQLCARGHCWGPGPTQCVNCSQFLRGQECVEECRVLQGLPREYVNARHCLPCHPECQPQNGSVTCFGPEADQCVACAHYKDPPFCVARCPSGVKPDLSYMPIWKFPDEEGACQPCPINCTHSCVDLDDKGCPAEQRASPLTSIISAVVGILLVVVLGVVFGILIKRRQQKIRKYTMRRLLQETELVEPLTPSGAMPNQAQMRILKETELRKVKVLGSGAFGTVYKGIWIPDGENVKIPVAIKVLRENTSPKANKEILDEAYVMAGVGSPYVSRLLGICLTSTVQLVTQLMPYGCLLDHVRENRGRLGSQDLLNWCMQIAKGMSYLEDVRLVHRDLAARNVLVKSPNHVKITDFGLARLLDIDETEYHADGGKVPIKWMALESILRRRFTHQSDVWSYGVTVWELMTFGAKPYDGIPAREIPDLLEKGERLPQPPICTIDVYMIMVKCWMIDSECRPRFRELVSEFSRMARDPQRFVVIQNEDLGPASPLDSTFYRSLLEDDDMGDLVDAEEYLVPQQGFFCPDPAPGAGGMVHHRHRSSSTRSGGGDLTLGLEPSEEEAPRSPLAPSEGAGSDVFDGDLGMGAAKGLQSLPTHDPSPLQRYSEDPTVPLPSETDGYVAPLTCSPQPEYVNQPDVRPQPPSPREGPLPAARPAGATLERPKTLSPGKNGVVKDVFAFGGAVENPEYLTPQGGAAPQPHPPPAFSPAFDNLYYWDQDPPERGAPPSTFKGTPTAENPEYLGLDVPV

[6] = Antiproliferative activity against human MCF7 cells after 72 hrs by CellTiter-Glo assay; type: functional, cell-based; settings: MCF7, 72 h
Summary of the method: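 Cells were kept at 37 °C, 5% CO2. 10,000 cells per well were dosed with serial dilutions in serum-free medium. Luminescence was read by CellTiter-Glo and IC50 taken from the dose-response curve. Each experiment was run three times (SD).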

[7] = Drug uptake in nucleus of human SKBR3 cells at 5 uM after 30 mins by DAPI staining based confocal microscopic method; type: ADME, cell-based; settings: sk-br-3, 0.5 h
Summary of the method: (§2)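 SKBR-3 cells were seeded for 24 h, then exposed to 5 μM at 37 °C for 30 min, 4 h or 24 h. Cells were PBS-washed, fixed in methanol at −20 °C for 5 min and mounted with DAPI.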

[8] = Drug uptake in nucleus of human SKBR3 cells at 5 uM after 4 hrs by DAPI staining based confocal microscopic method; type: ADME, cell-based; settings: sk-br-3, 4 h; summary of the method: as §2
[9] = Drug uptake in cytoplasm of human SKBR3 cells at 5 uM after 4 hrs by DAPI staining based confocal microscopic method; type: ADME, cell-based; settings: sk-br-3, 4 h; summary of the method: as §2
[10] = Drug uptake in cytoplasm of human SKBR3 cells at 5 uM after 24 hrs by DAPI staining based confocal microscopic method; type: ADME, cell-based; settings: sk-br-3, 24 h; summary of the method: as §2
[11] = Drug uptake in human MCF7 cells at 5 uM after 24 hrs by DAPI staining based confocal microscopic method; type: ADME, cell-based; settings: mcf7, 24 h
[12] = Drug degradation in human SKBR3 cells at 50 uM after 4 hrs by HPLC method; type: ADME, cell-based, SK-BR-3; settings: read-out: Drug degradation
Summary of the method: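 About 15,000 trypsinised SKBR-3 cells were resuspended with 50 μM (final) conjugate in serum-free medium at 37 °C, one sample per time point (0 min–48 h). Cells were lysed with chilled acetonitrile, sonicated and centrifuged, and the supernatant was cleaned on Sep-Pak. Intact-conjugate peak area was measured by C18 reversed-phase HPLC and expressed relative to time zero. Each time point was run in triplicate.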

[13] = Antiproliferative activity against human BT474 cells after 24 hrs by CellTiter-Glo assay; type: functional, cell-based; settings: BT-474, 24 h
Summary of the method: (§3)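 10,000 cells per well, plated the day before treatment. Triplicate wells got serially diluted drug (0.001 to 100 μM) in serum-free medium at 37 °C. 1% SDS and 1% DMSO served as controls. After a PBS wash, CellTiter-Glo was added for about 20 min and luminescence read. IC50 came from the dose-response curve. Each experiment was run three times (SD).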

[14] = Antiproliferative activity against human BT474 cells after 48 hrs by CellTiter-Glo assay; type: functional, cell-based; settings: BT-474, 48 h; summary of the method: as §3
[15] = Antiproliferative activity against human SKBR3 cells after 24 hrs by CellTiter-Glo assay; type: functional, cell-based; settings: SK-BR-3, 24 h; summary of the method: as §3
[16] = Antiproliferative activity against human Calu3 cells after 24 hrs by CellTiter-Glo assay; type: functional, cell-based; settings: Calu-3, 24 h; summary of the method: as §3
[17] = Antiproliferative activity against human Calu3 cells after 48 hrs by CellTiter-Glo assay; type: functional, cell-based; settings: Calu-3, 48 h; summary of the method: as §3
[18] = Drug uptake in cytoplasm of human SKBR3 cells at 5 uM after 30 mins by DAPI staining based confocal microscopic method; type: ADME, cell-based; settings: sk-br-3, 0.5 h
Summary of the method: (§4)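 SKBR-3 cells were seeded and treated 24 h later, then incubated at 37 °C for 30 min, 4 h or 24 h. Cells were fixed with methanol for 5 min at −20 °C and mounted in DAPI.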

[19] = Drug uptake in human SKBR3 cells at 5 uM after 24 hrs by DAPI staining based confocal microscopic method; type: ADME, cell-based; settings: sk-br-3, 24 h; summary of the method: as §4
[20] = Drug uptake in human MCF7 cells at 5 uM after 30 mins by DAPI staining based confocal microscopic method; type: ADME, cell-based; settings: mcf7, 0.5 h
Summary of the method: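 MCF-7 cells were run like the SKBR-3 imaging: 37 °C for 30 min, 4 h or 24 h, methanol fixation at −20 °C, and DAPI mounting.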

[21] = Antiproliferative activity against human BT474 spheroids after 3 days by CellTiter-Glo assay; type: functional; settings: BT-474, 72 h
Summary of the method: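 They were treated at 0.001–10 μM for 3 days at 37 °C, with 1% SDS and 1% DMSO as controls. Viability was read by 3D CellTiter-Glo luminescence and IC50 taken from the log plot. Each experiment was run three times (SD).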

[22] = biological target: T1, Receptor tyrosine-protein kinase erbB-2; experiment: Binding affinity to HER2 domain-4 (unknown origin) by SPR assay

With `N=C(N)NCCC[C@H](N)C(=O)N[C@@H](CC(=O)N[C@@H](Cc1ccccc1)C(=O)O)c1cccc2ccccc12` the IC50 [1] was > 50 µM, the Activity [2] was 67% and the Activity [3] was 5.7%. The Activity [4] was 23.6% and the Kd [5] was 1 µM.
In the case of `COc1cccc2c1C(=O)c1c(O)c3c(c(O)c1C2=O)C[C@@](O)(C(=O)CO)C[C@@H]3O[C@H]1C[C@H](NC(=O)CCCC(=O)N[C@@H](CCCNC(=N)N)C(=O)N[C@@H](CC(=O)N[C@@H](Cc2ccccc2)C(=O)O)c2cccc3ccccc23)[C@H](O)[C@H](C)O1`, the IC50 [6] is reported as 0.8 µM, the Drug uptake [7] is reported as “Active” and the Drug uptake [8] is reported as “Active”. For the same compound, the Drug uptake [9] was “Active”, the Drug uptake [10] was “Active” and the Drug uptake [11] was “Active”. The metabolised at 4 h, 50 µM [12] was 50%.
Work on `COc1cccc2c1C(=O)c1c(O)c3c(c(O)c1C2=O)C[C@@](O)(C(=O)CO)C[C@@H]3O[C@H]1C[C@H](N)[C@H](O)[C@H](C)O1` [DOXORUBICIN] yielded an IC50 [13] of 0.053 µM, an IC50 [14] of 0.041 µM and an IC50 [15] of 0.034 µM. It also gave an IC50 [16] of 0.27 µM, an IC50 [17] of 0.11 µM and an IC50 [1] of 0.15 µM. For the same compound, the Drug uptake [7] was “Active”, the Drug uptake [18] was “Active” and the Drug uptake [8] was “Active”. The Drug uptake [19] was “Active”, the Drug uptake [20] was “Active” and the Activity [3] was 3.7%. It also gave an IC50 [21] of 0.18 µM and a Kd [22] of 11000 µM.
